For test [1], the system named is Callosobruchus maculatus. Put plainly: Inhibition of oviposition in adult Callosobruchus maculatus grown on compound pre-treated cowpea seeds assessed as reduction in number of eggs at 10 to 500 ppm measured after 72 hr. It counts as functional, organism-based. Put shortly:
(§1)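 Compounds in acetone at 500, 100 and 10 ppm were coated onto cowpea seed by rotary evaporation (5 mL per 25 g) and air-dried 1 h. 5 g of treated seed went in a vial with 5 mated females, 2–3 days old, 5 replicates per treatment. Females were removed at 72 h and eggs counted. F1 emergence was counted from day 25 over two weeks. Means compared by ANOVA with SNK or LSD.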

The test system of test [2] is Callosobruchus maculatus. The experiment in a line: Insecticidal activity against adult Callosobruchus maculatus assessed mean survival fraction ratio at 100 ppm measured 72 hr post dose (reference value: 4.4 +/- 0.31 mean survival fraction). It counts as functional.
Test [3] has as its system Callosobruchus maculatus. The experiment in a line: Inhibition of F1 generation emergence in adult Callosobruchus maculatus grown on compound pre-treated cowpea seeds assessed as reduction in adult emergence at 10 to 500 ppm measured over 2 weeks from start of F1 emergence. It counts as functional, organism-based. Put shortly:
as §1

Test [4] has as its system Callosobruchus maculatus. The experiment in a line: Insecticidal activity against adult Callosobruchus maculatus assessed reduction mean survival fraction measured 72 hr post dose (reference value: 4.4 +/- 0.31 mean survival fraction). It counts as functional.
Test [5] relates to Callosobruchus maculatus. The experiment in a line: Insecticidal activity against adult Callosobruchus maculatus assessed mean survival fraction ratio at 500 ppm measured 72 hr post dose (reference value: 4.4 +/- 0.31 mean survival fraction). It is filed as functional.
In test [6] the test system is Callosobruchus maculatus. Put plainly: Insecticidal activity against adult Callosobruchus maculatus assessed mean survival fraction ratio at 10 ppm measured 72 hr post dose (reference value: 4.4 +/- 0.31 mean survival fraction). It is filed as functional.

Values after ≈ are worked out from the molar mass of the structure shown. Active and inactive are the calls of the source. No cut-off for these calls is given here.

In the case of `COc1cc2c(cc1OC)[C@@H]1C(=O)c3ccc4c(c3O[C@@H]1CO2)C=CC(C)(C)O4` [DEGUELIN], the inhibition result in the test on Callosobruchus maculatus [1] and in the test with Callosobruchus maculatus [3] was “Active” throughout. Besides, the Ratio in the test on Callosobruchus maculatus [2] is reported as 1.4; in the test with Callosobruchus maculatus [5], 0.9; in the test with Callosobruchus maculatus [6] it was 2.6. Moreover, the LC50 in the test on Callosobruchus maculatus [4] was < 10 µg/mL.
As to `COc1cc2c(c3c1C(=O)C[C@@H](c1ccccc1)O3)C=CC(C)(C)O2` [OBOVATIN 5-METHYL ETHER], the Ratio in the test on Callosobruchus maculatus [2] is 4.2; in the test with Callosobruchus maculatus [5], 4.2; in the test on Callosobruchus maculatus [6] it was 3.8.
Take `C=C(C)[C@H]1Cc2c(ccc3c2O[C@@H]2COc4cc(OC)c(OC)cc4[C@@H]2C3=O)O1` [ROTENONE]: the inhibition result with Callosobruchus maculatus [1] and with Callosobruchus maculatus [3] was “Active” each time. In addition, the Ratio in the test with Callosobruchus maculatus [2] was found to be 0.7; in the test on Callosobruchus maculatus [5] it was 0.4; in the test with Callosobruchus maculatus [6] it was 1. For the same molecule, in the test with Callosobruchus maculatus [4], the LC50 is < 10 µg/mL.
`COc1cc2c(cc1OC)[C@]1(O)C(=O)c3ccc4c(c3O[C@@H]1CO2)C1C(O4)C1(C)C` (some centres undefined) [SARCOLOBINE]: the values for the Ratio in the test with Callosobruchus maculatus [2], in the test with Callosobruchus maculatus [5] and in the test with Callosobruchus maculatus [6] were 1.4, 0.6 and 2, respectively. Moreover, the LC50 in the test with Callosobruchus maculatus [4] was < 10 µg/mL.
As for `COc1cc2c(cc1OC)[C@]1(O)C(=O)c3ccc4c(c3O[C@@H]1CO2)C=CC(C)(C)O4` [TEPHROSIN], the inhibition entry with Callosobruchus maculatus [1] and with Callosobruchus maculatus [3] was “Active” throughout. The Ratio with Callosobruchus maculatus [2] is 2.3; with Callosobruchus maculatus [5], 1.8; with Callosobruchus maculatus [6], 2.9. In addition, the LC50 in the test with Callosobruchus maculatus [4] turned out to be 200 µg/mL (≈ 487 µM).
In the case of `COc1cc2c(cc1OC)[C@@H]1C(=O)c3c(O)cc4c(c3O[C@@H]1CO2)C=CC(C)(C)O4` [TOXICAROL], the Ratio with Callosobruchus maculatus [2], with Callosobruchus maculatus [5] and in the test with Callosobruchus maculatus [6] was 2.2 throughout. Also, in the test with Callosobruchus maculatus [4], the LC50 is < 10 µg/mL.

As a reminder, the LC50 is the concentration that kills 50% of the test population. A lower LC50 goes with greater toxicity.
